Measured values from article PMC5814546 (Clinical Pharmacokinetics, 2017).
Entries after “also recorded” stand apart in the source; their conditions may differ. Like-named read-outs stand apart in the source and are kept apart here.

How the values were obtained:
[1] = Summary of clinical safety and tolerability in phase I SAD and MAD studies; format: in vivo, human
How it was run: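 Healthy volunteers received oral ALZ-801 as capsule or tablet, fasted or fed, in single and multiple-dose placebo-controlled studies. AEs were logged from first dose to discharge and at a follow-up call, then coded with MedDRA v18.1. QTc and safety laboratory tests were monitored against withdrawal criteria. Summaries are given as cases or cases (%).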

[2] = Safety and tolerability, tablet single ascending dose study; format: in vivo, human
[3] = Drug substance properties; format: physicochemical
[4] = biological target: T1, organic anion transporter (OAT) 1 (Homo sapiens, UniProt Q4U2R8); experiment: Effect on renal transporters; format: in vitro ADME; conditions: concentrations up to 100 mM; data on file
T1 sequence (Q4U2R8 1-563): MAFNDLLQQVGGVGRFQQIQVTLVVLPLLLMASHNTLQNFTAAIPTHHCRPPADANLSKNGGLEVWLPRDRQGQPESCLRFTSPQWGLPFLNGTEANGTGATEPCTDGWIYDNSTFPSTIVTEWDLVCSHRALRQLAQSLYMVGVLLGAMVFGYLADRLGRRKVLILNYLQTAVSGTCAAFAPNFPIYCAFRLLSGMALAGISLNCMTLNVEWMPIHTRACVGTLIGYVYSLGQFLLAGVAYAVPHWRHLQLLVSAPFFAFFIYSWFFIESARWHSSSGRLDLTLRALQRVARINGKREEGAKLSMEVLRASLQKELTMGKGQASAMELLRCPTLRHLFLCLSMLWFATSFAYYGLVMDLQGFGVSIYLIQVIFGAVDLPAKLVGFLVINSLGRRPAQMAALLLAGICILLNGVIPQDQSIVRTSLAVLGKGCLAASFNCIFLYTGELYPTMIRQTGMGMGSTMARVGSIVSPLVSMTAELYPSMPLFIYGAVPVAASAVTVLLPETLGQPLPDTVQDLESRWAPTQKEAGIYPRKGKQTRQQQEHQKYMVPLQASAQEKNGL

[5] = cited from earlier work; for ADAS-cog difference compared with placebo: oral tramiprosate
[6] = Regimen A: 171 mg tablet, fasted, n = 10
[7] = Regimen B: 205 mg tablet, fasted, n = 11
[8] = Regimen C: 205 mg tablet, fed, n = 12

Structure (SMILES): CC(C)[C@H](N)C(=O)NCCCS(=O)(=O)O [ALZ-801, 3-(L-valyl) amino-1-propanesulfonic acid]
- tolerability ([1]; oral, capsule or tablet, healthy volunteers): well tolerated
- dose-limiting toxicity or maximum tolerated dose ([1]; over 2 weeks of dosing at doses up to 342 mg twice daily): no dose-limiting toxicity or maximum tolerated dose (MTD) was observed; also recorded: no dose-limiting toxicity was observed
- Chills [2, 6]: 0
- Flatulence [2, 6]: 0
- Flushing [2, 6]: 0
- Gastrointestinal disorders [2, 6]: 4
- General disorders and administration site conditions [2, 6]: 0
- Headache [2, 6]: 0
- Nausea [2, 6]: 4
- Nervous system disorders [2, 6]: 0
- Somnolence [2, 6]: 0
- Subjects reporting AEs [2, 6]: 4
- Vascular disorders [2, 6]: 0
- Vomiting [2, 6]: 1
- Chills [2, 7]: 0
- Flatulence [2, 7]: 0
- Flushing [2, 7]: 0
- Gastrointestinal disorders [2, 7]: 4
- General disorders and administration site conditions [2, 7]: 0
- Headache [2, 7]: 0
- Nausea [2, 7]: 4
- Nervous system disorders [2, 7]: 0
- Somnolence [2, 7]: 0
- Subjects reporting AEs [2, 7]: 4
- Vascular disorders [2, 7]: 0
- Vomiting [2, 7]: 1
- Chills [2, 8]: 0
- Flatulence [2, 8]: 0
- Flushing [2, 8]: 0
- Gastrointestinal disorders [2, 8]: 0
- General disorders and administration site conditions [2, 8]: 0
- Headache [2, 8]: 0
- Nausea [2, 8]: 0
- Nervous system disorders [2, 8]: 0
- Somnolence [2, 8]: 0
- Subjects reporting AEs [2, 8]: 0
- Vascular disorders [2, 8]: 0
- Vomiting [2, 8]: 0
- Subjects reporting AEs ([2]; Regimen D: 342 mg (2 × 171 mg tablets), fed, n = 12): 3
- Chills ([2]; Regimen D: 342 mg, fed, n = 12): 0
- Flatulence ([2]; Regimen D: 342 mg, fed, n = 12): 0
- Flushing ([2]; Regimen D: 342 mg, fed, n = 12): 0
- Gastrointestinal disorders ([2]; Regimen D: 342 mg, fed, n = 12): 3
- General disorders and administration site conditions ([2]; Regimen D: 342 mg, fed, n = 12): 0
- Headache ([2]; Regimen D: 342 mg, fed, n = 12): 0
- Nausea ([2]; Regimen D: 342 mg, fed, n = 12): 3
- Nervous system disorders ([2]; Regimen D: 342 mg, fed, n = 12): 0
- Somnolence ([2]; Regimen D: 342 mg, fed, n = 12): 0
- Vascular disorders ([2]; Regimen D: 342 mg, fed, n = 12): 0
- Vomiting ([2]; Regimen D: 342 mg, fed, n = 12): 0
- onset of nausea ([2]; following fasted dosing): 0.5 to 1 h
- onset of nausea ([2]; following fed dosing): 1.5 to 2.5 h
- tolerability ([2]; tablet SAD study (Study 3)): well tolerated
- pKa [3]: 7.69
- solubility ([3]; water): > 200 mg/mL

Structure (SMILES): NCCCS(=O)(=O)O [tramiprosate, 3-amino-1-propanesulfonic acid]
- effect on renal transporter [4]: no effect
- ADAS-cog difference compared with placebo ([5]; APOE4 carriers): 2 point
- ADAS-cog difference compared with placebo ([5]; APOE4 homozygous (APOE4/4) patients): 4 point
- CSF drug levels ([5]; oral tramiprosate 150 mg twice daily for 78 weeks): 60 nM
- mean plasma exposure AUC12 ([5]; tramiprosate 150 mg twice daily, 78 weeks, phase III): 4429 ng·h/mL
